The source of these data is ChEMBL document CHEMBL1121744, “Synthesis and antihypertensive activity of a series of 8-substituted 1-oxa-3,8-diazaspiro[4.5]decan-2-ones” (J Med Chem, 1981).

Data set [1] can be described thus: (§1) Distribution coefficient between 1-Octanol and phosphate buffer at pH7.4. It is filed as physicochemical. To be noted: 1-octanol/phosphate buffer, pH 7.4.
Data set [2] deals with Rattus norvegicus. Description: Antihypertensive activity as percentage fall in systolic blood pressure in spontaneously hypertensive rats after a period of 1 hr for a dose of 50 mg/kg po. The conditions noted are these: Artery. It is filed as functional, organism-based. Also noted: dose 50 mg/kg. Put shortly:
(§2)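 Male Okamoto-Aoki SHR, trained, in groups of four matched for mean systolic pressure; one group per run received water vehicle. Oral dosing in water (0.1 mL per 10 g) on two consecutive mornings. After the day-2 dose, rats were restrained at 30.0 ± 1.0 °C. Systolic pressure was read by tail cuff (inflated to 300 mmHg, first pulse) at 1–4 h. % fall is versus the untreated control group, by 1-tail t test (p ≤ 0.05).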

Data set [3] deals with Rattus norvegicus. As to the kind of experiment: Antihypertensive activity as percentage fall in systolic blood pressure in spontaneously hypertensive rats after a period of 2 hr for a dose of 50 mg/kg. Format: functional, organism-based. Also noted: dose 50 mg/kg. The conditions noted are these: Artery. Put shortly: as §2
The subject of data set [4] is Rattus norvegicus. As to the kind of experiment: Antihypertensive activity as percentage fall in systolic blood pressure in spontaneously hypertensive rats after a period of 3 h for a dose of 50 mg/kg. Format: functional, organism-based. Also noted: dose 50 mg/kg. To be noted: Artery. Put shortly:
as §2

The subject of data set [5] is Rattus norvegicus. As to the kind of experiment: Antihypertensive activity as percentage fall in systolic blood pressure in spontaneously hypertensive rats after a period of 4 hr for a dose of 50 mg/kg. To be noted: Artery. It is filed as functional, organism-based. Also noted: dose 50 mg/kg. In short, it runs like this:
as §2

Data set [6] concerns Rattus norvegicus. As to the kind of experiment: The antihypertensive activity as percentage fall in systolic blood pressure in spontaneously hypertensive rats after a period of 3 hr for a dose of 50 mg/kg po.
Data set [7] has as its system Rattus norvegicus. Description: The antihypertensive activity as percentage fall in systolic blood pressure in spontaneously hypertensive rats after a period of 2 hr for a dose of 50 mg/kg po.
Data set [8] concerns Rattus norvegicus. As to the kind of experiment: The antihypertensive activity as percentage fall in systolic blood pressure in spontaneously hypertensive rats after a period of 1 hr for a dose of 50 mg/kg po.
For data set [9], the system named is Rattus norvegicus. Description: The antihypertensive activity as percentage fall in systolic blood pressure in spontaneously hypertensive rats after a period of 4 hr for a dose of 50 mg/kg po.
For data set [10], the system named is Rattus norvegicus. Description: Antihypertensive activity as percentage fall in systolic blood pressure in spontaneously hypertensive rats after a period of 1 hr for a dose of 50 mg/kg po; NS=Not significant. Format: functional, organism-based. Details: dose 50 mg/kg. To be noted: Artery. In short, it runs like this: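 Male Okamoto-Aoki SHR, trained, in groups of four matched for systolic pressure, with a concurrent vehicle control group. Oral dosing on two consecutive mornings, in water as solution or suspension at 0.1 mL/10 g. On day 2 rats were restrained at 30.0 ± 1.0 °C. Tail-cuff systolic pressure, four traces per rat, read at each hour. Per cent fall versus control; 1-tail t test, p ≤ 0.05.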

Data set [11] is described as follows: as §1. It is filed as physicochemical. The conditions noted are these: 1-octanol/phosphate buffer, pH 7.4. Put shortly:
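Octanol/buffer distribution measured at pH 7.4 in phosphate with sodium chloride. Either HPLC (0.004 M) or shake flask.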
The source holds these as a separate data set.

Active and inactive are the calls of the source. The rule behind the calls is not given here.

One may read the logD as the decadic logarithm of the distribution of all forms, ionised or not, between an organic phase and buffer at a given pH. In the case of `COc1ccccc1OCC(O)CN1CCC2(CC1)CN(Cc1ccccc1)C(=O)O2` (centres undefined), the logD in data set [1] came out at 2.19. Moreover, the “Decrease in blood pressure” value in data set [2], in [3], in data set [4] and in data set [5] was “Not significant” each time.
For `CCC1NC(=O)OC12CCN(CC(O)C1COc3ccccc3O1)CC2` (centres undefined), the “Decrease in blood pressure” value was 32% in [6], 43% in data set [7], 47% in data set [8] and 40% in data set [9].
As for `CCN1CC2(CCN(CCc3c[nH]c4ccccc34)CC2)OC1=O`, the “Decrease in blood pressure” value in [3], in [4] and in data set [5] was “Not significant” throughout. For the same compound, the “Decrease in blood pressure” value in data set [10] was “inactive”. Further, in data set [11], the logD was found to be 1.92.
